Experimental data of several laboratories.
Protocols differ between the studies behind these lines.
Effect on: chemical stability

Compound	method	medium	concentration	pH	half-life
CCOC(=O)c1nn(C(=O)C2CC2)c2ccccc2c1=O	–	aqueous buffer	–	pH 7.3	1.44 h
Cc1ccc(S(=O)(=O)NCC2CCN(C(=O)OC(C(F)(F)F)C(F)(F)F)CC2)cc1	HPLC	aqueous buffer	167 µM	pH 7.4	1.24 h
CO[C@@H]1[C@H](O)[C@@H](CO)O[C@H]1n1c([N+](=O)[O-])nc2c(=O)[nH]c(N)nc21	HPLC	aqueous buffer	500 µM	pH 2	11 h
Cc1cccc(C(=O)n2ncc(=O)c3cc([N+](=O)[O-])ccc32)c1	–	aqueous buffer	–	pH 7.3	0.55 h
Cn1nnc2c(-c3ccccc3)ncn2c1=O	HPLC	PBS	–	pH 7.4	> 20 h
COc1ccc(OC)c(/C=C2\CC/C(=C\c3ccc(O)c(OC)c3)C2=O)c1	HPLC	culture medium	10 µM	–	2.6 h
Nc1nc2c(nc([N+](=O)[O-])n2[C@@H]2O[C@H](CO)[C@@H](O)[C@H]2O)c(=O)[nH]1	HPLC	aqueous buffer	500 µM	pH 2	5.35 h
CO[C@@H](C[C@H]1C(C)=CC[C@@H]2[C@]3(C)C[C@H](O[C@@H]4O[C@@H](C)[C@H](OC(=O)c5cccc(O)c5)[C@@H](O[C@@H]5O[C@H](CO)[C@@H](O)[C@H](O)[C@H]5NC(C)=O)[C@H]4O)[C@@H](O)C(C)(C)[C@H]3CC[C@]21C)[C@H](N)C(=O)O.O=C(O)C(F)(F)F	–	simulated intestinal fluid	1 µM	pH 6.8	> 8 h
O=C(OC(C(F)(F)F)C(F)(F)F)N1CCC(CNS(=O)(=O)c2ccc(Cl)cc2)CC1	HPLC	aqueous buffer	167 µM	pH 7.4	6.86 h
Cc1cccc(C(=O)Oc2cnnc3ccc([N+](=O)[O-])cc23)c1	–	aqueous buffer	–	pH 7.3	0.698 h
Cc1cn([C@H]2C=C[C@@H](CO)O2)c(=O)[nH]c1=O	HPLC	aqueous buffer	920 µM	pH 7.3	> 40 h
COc1ccc(S(=O)(=O)NCC2CCN(C(=O)OC(C(F)(F)F)C(F)(F)F)CC2)cc1	HPLC	aqueous buffer	167 µM	pH 7.4	2.58 h
COc1cc(/C=C/C(=O)CC(=O)/C=C/c2ccc(O)c(OC)c2)ccc1O	HPLC	culture medium	10 µM	–	0.9 h
